Assay outcomes deposited in PubChem BioAssay by several laboratories.
STAT3 activator – STAT3 signaling activation. U3A cells, IL-6 STAT3-luciferase reporter, luminescence; 100% = signal with IL-6 EC80 alone. activation (% of control), % at 5.6 µM. 190,000 tested, 0.91% active;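 active means activation above the screen-wide mean of compound activation plus 3 SD, cut at about 130% in these data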
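Material: human U3A cells carrying STAT3-luciferase construct. Measured by: reporter luminescence signal. Timing: compound 1 h, then IL-6 6 h at 37 °C.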
PolyA inhibitor – blocks polyadenylation in yeast reporter cells; S. cerevisiae SKY197-pL101 polyadenylation reporter, beta-gal luminescence; efflux-impaired pdr1/pdr3 knockout yeast; score 100 = 6 SD above DMSO; activity score, % at 12 µM; 300,000 tested, 0.02% active;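 active means lowest replicate activity score at least 50, where 100 means six control SD above control mean; inconclusive means lowest score under 50 but half or more replicates reach 50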;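 further: yeast exposed to compound for 9 h at 30 °C; higher score means more reporter readthrough which indicates perturbed polyadenylation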
Hsp70 activator – switches on Hsp70 transcription; HeLa Hsp70 promoter luciferase reporter, luminescence; scaled: vehicle 0, proteasome-inhibitor control 100%; activation, % at 10 µM; 200,000 tested, 0.04% active; AID 1203;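 active means activation above the mean across all tested compounds plus 3 SD, cutoff set per campaign, cut at about 5.5% in these data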
PERK inhibitor – human PERK inhibition, primary cell-based screen | CHO PERK-DD fusion, SEAP luminescence translation reporter | inhibition, % at 5.6 µM | 220,000 tested, 0.17% active | AID 1416;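 active means inhibition above the mean inhibition of all tested compounds plus 3 SD, set separately per screening campaign, cut at about 2.9% in these data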;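 further: PERK kinase domain activated by AP20187 dimerizer at 100 nM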
HSF1 inhib – HSF1 inhibition | activity change, negative = inhibition, % at 7.5 µM (by protocol) | 300,000 tested, 0.77% active | NIH3T3-HGL HSE-luciferase, MG132-induced, luminescence 8 h; hits give low values | AID 2098;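 active means more than half of replicate wells show activity change below -50%, luminescence cut by over half; inconclusive means some wells, but at most half, below -50%; inactive means no replicate well below -50%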;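 further: luciferase reports HSF-1 transcriptional activity via heat shock element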
AHR act – activators of human aryl hydrocarbon receptor | P35869 | AHR-responsive luciferase reporter cells, luminescence | activation, % at 5 µM | 320,000 tested, 2.5% active | AID 2796; in the data active means activation above about 47%
Target sequence (P35869 whole entry, looked up): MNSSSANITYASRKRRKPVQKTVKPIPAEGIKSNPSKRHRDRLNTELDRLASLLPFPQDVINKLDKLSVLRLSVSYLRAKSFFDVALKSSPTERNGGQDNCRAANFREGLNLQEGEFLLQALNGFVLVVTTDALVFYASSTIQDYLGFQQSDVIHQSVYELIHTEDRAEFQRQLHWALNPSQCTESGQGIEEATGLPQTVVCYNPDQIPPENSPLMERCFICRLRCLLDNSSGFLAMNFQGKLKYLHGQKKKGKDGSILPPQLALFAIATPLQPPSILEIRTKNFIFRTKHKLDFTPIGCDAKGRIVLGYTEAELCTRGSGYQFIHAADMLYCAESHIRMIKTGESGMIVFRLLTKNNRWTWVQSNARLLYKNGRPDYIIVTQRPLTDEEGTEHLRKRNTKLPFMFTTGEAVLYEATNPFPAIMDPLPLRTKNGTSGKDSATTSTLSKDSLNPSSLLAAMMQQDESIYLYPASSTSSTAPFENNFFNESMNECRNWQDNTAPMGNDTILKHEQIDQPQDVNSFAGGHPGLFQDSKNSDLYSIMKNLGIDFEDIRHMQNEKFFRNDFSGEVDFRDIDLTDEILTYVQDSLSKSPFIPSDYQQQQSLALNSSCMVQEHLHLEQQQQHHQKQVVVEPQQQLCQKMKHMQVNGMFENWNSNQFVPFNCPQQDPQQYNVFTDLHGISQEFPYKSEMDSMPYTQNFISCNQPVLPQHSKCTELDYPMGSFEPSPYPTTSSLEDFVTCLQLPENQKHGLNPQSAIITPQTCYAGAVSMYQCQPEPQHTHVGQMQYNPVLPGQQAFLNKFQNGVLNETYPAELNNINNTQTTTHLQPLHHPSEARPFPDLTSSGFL
Of the large screens only hits and unclear results are named; the others gave an inactive call. A selection: hits, their analogues and other compounds. The true share with any hit is near 3.6%.

COc1ccc(NC(=S)Nc2cc(-c3ccccc3)[nH]n2)cc1Cl	none
COc1cccc(C(=O)/C=C2\Sc3ccccc3N2C)c1	AHR act 58
NC(=S)N/N=C/c1ccc(C23CC4CC(CC(C4)C2)C3)cc1	none (no result: STAT3 activator, Hsp70 activator, PERK inhibitor)
Brc1ccc(-c2nnc3sc(CNCc4ccc5c(c4)OCO5)cn23)cc1	AHR act 65
O=c1oc2ccccc2cc1-c1nc2c(s1)CCCC2	AHR act 95
Cn1c(=O)c2c(-c3ccc(OC(F)F)cc3)cc(-c3ccccc3)nc2n(C)c1=O	none (no result: STAT3 activator, Hsp70 activator)
Cn1c(CNc2ccc(Cl)cc2)nnc1SCC#N	AHR act 59.0
NS(=O)(=O)c1ccc(-c2ccc(/C=C3\C(=O)Nc4cc(Cl)ccc43)o2)cc1	none (no result: AHR act)
CCCCOc1ccc(-c2nc(/C=N/c3nccs3)c(O)o2)cc1	none
COc1cc(NC(=O)Cn2ncc(Cl)c(Cl)c2=O)c(C)cc1[N+](=O)[O-]	HSF1 inhib -92.7 (no result: AHR act)
O=C(Nc1ccccc1)c1ccc(NCCc2ccccc2)c([N+](=O)[O-])c1	AHR act 50
Cc1cc(C)n(-c2ccc(NC(=O)C3CCCCN3C(=O)c3cc(C)oc3C)cc2)n1 (configuration not stated)	none (no result: STAT3 activator, Hsp70 activator, PERK inhibitor)
Cc1nn2c(-c3ccccc3)ccnc2c1Br	AHR act 74 (no result: STAT3 activator, Hsp70 activator, PERK inhibitor)
CC(C)c1cccc(C(C)C)c1NC(=O)CCN1C(=O)NC2(CCCC2)C1=O	none (no result: STAT3 activator, PolyA inhibitor, Hsp70 activator, PERK inhibitor, HSF1 inhib)
CCOc1ccc(CNS(=O)(=O)c2c(C)nc3sccn3c2=O)cc1OC	none (no result: STAT3 activator, Hsp70 activator, PERK inhibitor)
Cc1nc(Nc2ccccc2)sc1-c1ccccc1	AHR act 72
CCCCCNC(=O)CSC1=N/C(=C\c2ccc(Cl)c(Cl)c2)C(=O)N1CC	PERK inhibitor 3.0
Clc1ccccc1Nc1nc(-c2ccncc2)nc2ccccc12	none (no result: STAT3 activator, Hsp70 activator, PERK inhibitor)
COC(=O)C(=C/C=C/N1CCOCC1)C(=O)OC	none (no result: STAT3 activator, Hsp70 activator)
COc1cc(OC)c(NC(=O)c2cccc(F)c2)cc1Cl	none
CC1=NN(c2ccccc2)C(=O)/C1=C\c1cc(C)n(C)c1C	AHR act 54 (no result: STAT3 activator, Hsp70 activator)
CC1=C(C(=O)Nc2ccccc2C)C(c2cccs2)NC(=S)N1 (configuration not stated)	HSF1 inhib -51
CC/C(O)=C1\C(=O)CC(c2ccccc2)CC1=NCCC(=O)O (configuration not stated)	none
COc1ccc(-c2nc(C)c(C(C)=O)n2O)cc1	none
CCOc1ccc(N(CC(=O)NCc2ccco2)C(=O)CCC(=O)Nc2ccccn2)cc1	none (no result: STAT3 activator, Hsp70 activator, PERK inhibitor, AHR act)
CC(C)c1ccc(NC(=O)[C@H]2CSCN2C(=O)[C@@H]2CCC(=O)N2)cc1	none (no result: STAT3 activator, Hsp70 activator, PERK inhibitor)
NC(=S)N=Nc1c(O)[nH]c2c(Br)cc(Br)cc12	AHR act 63.4
Cc1ccc(C(=O)N/N=c2\sc3ccccc3n2C)cc1	PolyA inhibitor inconclusive, AHR act 95
COc1ccc(-c2nc(C)c(C(C)=O)n2O)cc1OC	AHR act 48
COC(=O)/C(C#N)=C/c1cc(C)sc1C	none (no result: STAT3 activator, Hsp70 activator)
CCCC(=O)NNc1c2ccccc2nc2ccccc12	none
O=C(CSc1nc2cc(Cl)ccc2s1)Nc1cccc(S(=O)(=O)N2CCOCC2)c1	HSF1 inhib -54
COc1ccc(NC(=O)C(Cl)=C(Cl)Cl)cn1	none (no result: AHR act)
COc1ccc(C(=O)Nc2ccc(OCc3ccccc3)cc2)cc1[N+](=O)[O-]	HSF1 inhib -61
Cc1ccc(-c2csc(NC(=O)c3ccc(S(=O)(=O)N4CCc5ccccc54)cc3)n2)cc1	HSF1 inhib -56.2
c1ccc(CCN2CCN(c3ncnc4c3cnn4-c3ccccc3)CC2)cc1	none
CCc1ccc(C(=O)CCC(=O)Nc2ccc(OC)c(S(=O)(=O)N3CCCCC3)c2)cc1	none (no result: STAT3 activator, PolyA inhibitor, Hsp70 activator, PERK inhibitor, HSF1 inhib)
CCOC(=O)N1CCN(S(=O)(=O)N2CCCC(C(=O)NCc3ccccc3Cl)C2)CC1 (configuration not stated)	HSF1 inhib -53 (no result: STAT3 activator, Hsp70 activator, PERK inhibitor)
Cc1nc(-c2ccccc2)sc1-c1nc(-c2ccncc2)ncc1S(=O)(=O)c1ccccc1	AHR act 54
Cc1ccc(/C=C2\SC(N3CCCCC3)=NC2=O)cc1	AHR act 71 (no result: STAT3 activator, Hsp70 activator, PERK inhibitor)
CCC(C)Sc1ccc(-c2nc3cnccn3c2NC2CCCCC2)cc1 (configuration not stated)	none (no result: STAT3 activator, Hsp70 activator, PERK inhibitor)
CC(C)c1ccccc1-n1c(-c2cccnc2)n[nH]c1=S	HSF1 inhib -65.1
CCn1cc(CCC(=O)NCCN2CCOCC2)c2ccccc21	none (no result: STAT3 activator, Hsp70 activator, PERK inhibitor)
